Activity calls are given as the source filed them. The rule behind the calls is not given here.
molecular target: T1, Phospholipase A2 (Apis mellifera, UniProt B7UUK1); assay: (§1) Inhibition of bee venom PLA2; details: not given
T1 sequence (B7UUK1 whole entry): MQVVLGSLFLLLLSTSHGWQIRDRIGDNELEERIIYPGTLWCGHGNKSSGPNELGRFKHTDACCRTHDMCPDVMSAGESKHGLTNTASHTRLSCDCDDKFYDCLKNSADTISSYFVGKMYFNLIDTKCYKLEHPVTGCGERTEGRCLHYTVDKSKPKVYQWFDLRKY

SMILES	IC50 [nM]
CC1=C(CC/C(C)=C/CC/C(C)=C/CCC2=CC(=O)OC2O)C(C)(C)CCC1 (stereo unspecified) [LUFFARIELLOLIDE]	230
CC1=C(CC/C(C)=C/CC/C(C=O)=C\C=C\C2=CC(=O)O[C@H]2O)C(C)(C)CCC1	280
CC1=C(CC/C(C)=C/CCC2=CC[C@H](C3=CC(=O)O[C@H]3O)O[C@H]2O)C(C)(C)CCC1 [MANOALIDE]	40
CC(=O)O[C@H]1C[C@@H]2[C@@]3(C)CCCC(C)(C)[C@@H]3CC[C@@]2(C)[C@@H]2CC=C(C=O)[C@H](C=O)[C@@]12C [SCALARADIAL]	70
CC1(C)CCC[C@]2(C)[C@H]3C[C@@H](O)[C@]4(C)[C@@H](C=O)C(C=O)=CC[C@H]4[C@]3(C)CC[C@@H]12	200

molecular target: T2, Phospholipase A2 (Apis mellifera) (UniProt B7UUK1); assay: as §1; details: not given
T2 sequence (whole entry): T1 sequence (B7UUK1 whole entry)

SMILES	Activity
C=C1CCC[C@H]2[C@](C)(CC3=C(O)C(=O)C=C(OC)C3=O)[C@@H](C)CC[C@]12C	inactive

molecular target: T3, Phospholipase A2, membrane associated (Homo sapiens) (UniProt P14555); assay: Inhibition of human synovial fluid-PLA2; details: concentration not given here
T3 sequence (whole entry): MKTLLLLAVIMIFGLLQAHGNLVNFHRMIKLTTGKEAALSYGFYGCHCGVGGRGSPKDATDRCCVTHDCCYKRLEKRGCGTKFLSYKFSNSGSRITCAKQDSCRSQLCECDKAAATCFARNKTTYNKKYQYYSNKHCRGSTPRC

SMILES	inhibition [%]
CC1=C(CC/C(C)=C/CC/C(C)=C/CCC2=CC(=O)OC2O)C(C)(C)CCC1 (stereo unspecified) [LUFFARIELLOLIDE]	98

molecular target: T2, Phospholipase A2 (Apis mellifera); assay: Inhibition of bee venom PLA2 at 4 uM; details: not given

SMILES	inhibition [%]
CC1(C)CCC[C@]2(C)[C@H]3C[C@@H](O)[C@]4(C)[C@H](C=O)C(C=O)=CC[C@H]4[C@]3(C)CC[C@@H]12	< 70

molecular target: T2, Phospholipase A2 (Apis mellifera); assay: Inhibition of bee venom PLA2 assessed as inactivation of enzyme at 1.6 ug/ml; design: scale not given: the % may be the effect or the level left; details: not given
How it was run: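 ³H-dipalmitoyl phosphatidylcholine (1.36 mM, Triton X-100 mixed micelles) in 10 mM HEPES, 1 mM CaCl2, pH 7.4. Bee venom PLA2 (100 units/ml) preincubated 1 h at 41° with compound from 10 mg/ml stock, then added to substrate for 15 sec at 41°. Acid-quenched, released palmitic acid extracted and scintillation counted, corrected for background and extraction efficiency. % inactivation vs vehicle, triplicate mean.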

SMILES	Activity [%]
Oc1cc(Cc2c(O)c(Br)c(O)c(Cc3cc(O)c(O)c(Br)c3Br)c2O)c(Br)c(Br)c1O	96
Oc1cc(Cc2c(O)cc(O)c(Br)c2O)c(Br)c(Br)c1O	96

molecular target: T2, Phospholipase A2 (Apis mellifera); assay: Inhibition of bee venom PLA2 assessed as inactivation of enzyme at 2 ug/ml; design: scale not given: the % may be the effect or the level left; details: not given

SMILES	Activity
C=C([C@@H]1[C@@H](OC(C)=O)O[C@@H]2OC(=O)C[C@@H]21)[C@H]1CC[C@H]2C(C)(C)CCC[C@]12C	66%
C=C1CCCC(C)(C)[C@@H]2CC[C@@](C)([C@H]3[C@H]4CC(=O)O[C@H]4O[C@H]3O)[C@H]12	48%
CCCC(=O)O[C@@H]1C[C@H]2C(C)(C)CCC[C@]2(C)C2CC[C@H]3C(=O)O[C@H]4O[C@@H](O)[C@]21[C@H]43 (stereo partly specified)	65%
CC1=CC(CC2=CC(=O)OC2O)C(C(C)C)CC1 (stereo unspecified)	60%
CC1=CC2C[C@]34OC(=O)C[C@]3(O4)C(C)(C)C2CC1 (stereo partly specified)	inactive
CC1=C[C@H]2Cc3occc3C(C)(C)[C@H]2CC1	inactive
CC(=O)O[C@@H]1O[C@H]2OC(=O)[C@H](C)C3=C([C@@]4(C)CCCC(C)(C)C4)C[C@@H](OC(C)=O)[C@@H]1[C@H]32	60%
CC1=C[C@H]2Cc3ccoc3C(C)(C)[C@H]2CC1	inactive
CCCC(=O)O[C@H]1[C@@H](O)[C@@]23C(CC[C@H]4C(=O)O[C@@H](O[C@H]2O)[C@H]43)[C@@]2(C)CCCC(C)(C)[C@@H]12 (stereo partly specified)	44%
CC1=CC2C[C@]3(O)OC(=O)C=C3C(C)(C)C2CC1 (stereo partly specified)	60%
CCCC(=O)O[C@H]1[C@@H](OC(C)=O)[C@@]23C(CC[C@H]4C(=O)O[C@@H](O[C@H]2O)[C@H]43)[C@@]2(C)CCCC(C)(C)[C@H]12 (stereo partly specified)	50%

Reference: ChEMBL document CHEMBL1150062, “Phospholipase A2 inhibitors from marine organisms” (J Nat Prod, 1992)
